Source: PMC4917231 (MedChemComm, 2016)

Assays:
[1] = Tissue distribution study in mice after IP dosing; format: in vivo; settings: 20 mg/kg IP
Procedure, shortened: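 Non-tumour-bearing mice received a single IP dose of test compound at 20 mg kg⁻¹, given as a 1 mg ml⁻¹ formulation in 10:10:80 DMSO:Tween80:water. Compound residence in tissues was followed after dosing.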

[2] = test system: Raji Burkitt B-cell lymphoma; assay: 96h MTT assay using Raji Burkitt B-cell lymphoma; format: cell-based; settings: Homo sapiens, Raji cells

detectability in tissues seven days after IP administration [1]	EC50 [2]	SMILES
detectable in all tissues		CC(C)Cc1nn(C)c(=O)c2c(SCCCO)n(Cc3ccc(C#CCCCOc4ccc(C[C@H](N)C(=O)O)cc4)c4ccccc34)cc12 [Compound 10]
	~100 nM	CC(C)Cc1nn(C)c(=O)c2c(SCCCO)n(Cc3ccc(NCCCCCNC(=O)[C@@H](N)CCC(N)=O)nc3)cc12 [Compound 12]
